According to ChEMBL document CHEMBL1157635, “Synthesis, radiofluorination, and hypoxia-selective studies of FRAZ: A configurational and positional analogue of the clinical hypoxia marker, [18F]-FAZA” (Bioorg Med Chem, 2010):

Tests used:
[1] = Toxicity in Kirsten virus transformed mouse KBALB-STK cells at < 10 mM assessed as reduction of cell survival after 72 hrs by MTT assay; type: cell-based
In short: (§1)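 Exponentially growing cells seeded at 8 × 10² cells/well and pre-incubated 24 h at 37 °C (5% CO2). Compound added in growth medium over 10^-7 to 10^-3 M, with medium-only controls, for 72 h. MTT then added for 4 h, formazan dissolved in DMSO and absorbance read at 540 nm.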

HCT-116 = test: Hypoxia radiosensitization activity in human HCT116 cells assessed as sensitizer enhancement ratio at 100 uM after 24 hrs by [60]Co X-ray source based clonogenic survival assay; type: functional
In short: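 HCT-116 cells pre-incubated 20 h, then exposed to 100 µM (from 10 mM stock in 95% ethanol) for 24 h. Hypoxic dishes degassed by six vacuum/N2 cycles, normoxic kept in air, then shaken 30 min. Irradiated with 60Co at 0–20 Gy. Cells replated and grown 10–14 days at 37 °C, colonies stained, surviving fractions counted, triplicate.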

143B = test: Toxicity in human 143B cells at < 10 mM assessed as reduction of cell survival after 72 hrs by MTT assay; type: cell-based; in short: as §1
[2] = Partition coefficient, log P by HPLC; type: physicochemical; details: octanol/water
In short: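 Reverse-phase analytical HPLC with a gradient solvent system. Retention time compared with IAZA, FAZA and AZA standards, and P interpolated from a plot.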

EMT6 [3] = test: Toxicity in mouse EMT6 cells at < 10 mM assessed as reduction of cell survival after 72 hrs by MTT assay; type: cell-based; details: emt6, 72 h; in short: as §1
[4] = Toxicity in human 143B-LTK cells at < 10 mM assessed as reduction of cell survival after 72 hrs by MTT assay; type: cell-based; in short: as §1
[5] = Toxicity in Kirsten virus transformed mouse KBALB cells at < 10 mM assessed as reduction of cell survival after 72 hrs by MTT assay; type: cell-based; in short: as §1
EMT6 [6] = test: Toxicity in mouse EMT6 cells at 1 mM assessed as reduction of cell survival after 72 hrs by MTT assay; type: cell-based; details: emt6, 72 h, 1000 µM; in short: as §1

## O=[N+]([O-])c1nccn1[C@H]1O[C@H](CO)[C@@H](O)[C@H]1F
[1]
  Activity: Non-toxic
HCT-116
  Ratio: 1.4
143B
  Activity: Non-toxic
[2]
  logP: 1.08
EMT6 [3]
  Activity: Non-toxic
[4]
  Activity: Non-toxic
[5]
  Activity: Non-toxic
EMT6 [6]
  Activity: Non-toxic

## O=[N+]([O-])c1nccn1[C@H]1O[C@H](CF)[C@@H](O)[C@@H]1O
HCT-116
  Ratio: 1.25
[2]
  logP: 1.1
